A selection: hits, their analogues and other compounds. The true share with any hit is near 3.7%.
KCNK3 inh = human KCNK3 channel inhibition, primary screen | O14649 | CHO-KCNK3 thallium flux, FluxOR fluorescence; stronger effect = lower value | B-score at 10 µM | 340,000 tested, 0.84% active | AID 602410;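 active = B-score under library mean minus 4 SD, starting fluorescence ratio at most library mean plus 5 SD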;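 also: more negative B-score means stronger inhibition of thallium flux through KCNK3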
hERG rescue = hERG (human) protection from proarrhythmic block; activation (rescue from dofetilide block), less the hit threshold, % at 10 µM; 310,000 tested, 0.51% active; CHO-hERG, FluxOR thallium flux, dofetilide IC70 present;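 active = activation above the mean of controls blocked by dofetilide plus 5 SD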;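 also: thallium influx through hERG after potassium depolarization seen as dye fluorescence rise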
KCNQ1 pot = potentiates or activates the human KCNQ1 potassium channel. 310,000 tested, 0.35% active. AID 2648. B-score at 10 µM. CHO-K1 KCNQ1, thallium flux FluxOR fluorescence; stronger effect = higher value;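 active = fluorescence ratio B-score, a plate-corrected score, at least three library SD, with initial intensity B-score within 5 SD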
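Doses: Single concentration per compound, DMSO matched to controls | Test system: KCNQ1-transfected CHO-K1 cells | Timing: 90 min dye loading and 20 min compound exposure, both at room temperature | Measured by: Kinetic FluxOR thallium fluorescence, 10-s 1-Hz baseline, 110-s post-stimulus read | Medium: Assay buffer with matched DMSO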
KCNQ1 block = inhibitors of human KCNQ1 potassium channel | CHO-K1 KCNQ1, FluxOR thallium flux fluorescence; stronger effect = higher value | B-score at 10 µM | 310,000 tested, 1.3% active | AID 2642;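 active = compounds whose thallium flux B-score, printed positive for inhibition, exceeds three library SD while starting fluorescence stays within three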;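 also: channel opened by potassium depolarization with thallium stimulus after 20 min compound exposure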
KCNK9 inh = inhibitors of human KCNK9 two-pore domain potassium channel. HEK293 KCNK9, FluxOR thallium flux fluorescence; stronger effect = lower value. B-score at 10 µM. 310,000 tested, 1.2% active;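 active = ratio B-score over 3 SD below the library mean, with starting fluorescence within 5 SD of its mean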;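 also: negative B-score means less thallium flux so channel inhibition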
Target sequence (Q9NPC2 whole entry, looked up, the tested form may be a part): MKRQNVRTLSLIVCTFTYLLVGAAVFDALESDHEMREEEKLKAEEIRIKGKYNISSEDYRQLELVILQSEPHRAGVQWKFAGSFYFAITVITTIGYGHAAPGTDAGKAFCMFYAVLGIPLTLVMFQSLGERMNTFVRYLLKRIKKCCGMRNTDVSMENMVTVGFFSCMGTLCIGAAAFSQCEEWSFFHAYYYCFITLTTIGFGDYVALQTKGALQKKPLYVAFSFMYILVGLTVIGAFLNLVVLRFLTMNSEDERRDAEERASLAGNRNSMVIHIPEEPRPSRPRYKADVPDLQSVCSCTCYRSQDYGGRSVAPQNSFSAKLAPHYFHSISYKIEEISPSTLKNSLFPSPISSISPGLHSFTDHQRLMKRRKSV
Kir21 block = Kir2.1 (mouse) channel inhibition | P35561 | HEK293-Kir2.1, FluxOR thallium flux fluorescence; stronger effect = lower value | B-score at 10 µM | 310,000 tested, 0.85% active;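 active = fluorescence ratio B-score at or below minus 3 SD of library scores, with starting-brightness B-score within 2 SD, cut at about -4.2 in these data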;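 also: channel flux triggered by added potassium and thallium sulfate stimulus; B-score of peak minus minimum fluorescence over baseline after thallium stimulus; more negative B-score means stronger Kir2.1 block with less thallium influx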
KCNK9 inh conf = confirmation of human KCNK9 potassium channel inhibitors. shares compounds with KCNK9 inh. HEK293 KCNK9 cells, FluxOR thallium flux fluorescence. inhibition, % at 10 µM. 4,900 tested, 43% active;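 active = thallium signal inhibited by more than 5 SD of the compound-free buffer control wells, on both duplicate plates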;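 also: 0% = assay buffer control wells without compound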
Kir21 sel = tests whether KCNK9 modulators also affect mouse Kir2.1 | shares compounds with KCNK9 inh | Kir2.1 cells, FluxOR thallium flux fluorescence | inhibition, % at 10 µM | 4,900 tested, 4% active | AID 492993;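 active = thallium signal drop more than 5 SD beyond the mean of the no-compound control wells, seen in both duplicate plates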;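 also: signal is fluorescence rise after thallium addition divided by baseline fluorescence; plate controls were assay buffer only for no effect and full block by chlorpromazine control for full effect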
HEK293 Tl ctr = second counter-screen for KCNK9 modulators: effect in non-induced cells | 4,900 tested, 40% active | inhibition, % at 10 µM | shares compounds with KCNK9 inh | AID 492997 | non-induced KCNK9-HEK293, FluxOR thallium flux;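 active = thallium signal drop beyond 5 SD of the untreated control mean, on both duplicate plates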;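 also: plate controls were buffer only IC0 wells for no effect and SID17386958 at its maximal inhibitory level for full effect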
An asterisk follows results filed as active; i = inactive; x = no result shown.

SMILES | KCNK3 inh | hERG rescue | KCNQ1 pot | KCNQ1 block | KCNK9 inh | Kir21 block | KCNK9 inh conf | Kir21 sel | HEK293 Tl ctr
Fc1ccc(/C=C/c2nnc(-c3cccs3)o2)cc1 | i | -3.5 | i | i | -8.68* | -0.03 | 33.0%* | i | i
OCCN1CCN(CC/C=C2/c3ccccc3Sc3ccc(Cl)cc32)CC1 | i | x | x | x | x | x | x | x | x
CC(Oc1ccc(Cl)cc1Cl)C(=O)Nc1ccc(S(=O)(=O)Nc2cnc3ccccc3n2)cc1 (centres undefined) | x | -6.7 | i | i | i | -0.17 | i | i | i
CC(C)CCN(CCC(C)C)CC(O)Cn1c2ccccc2c(=O)c2ccccc21 (centres undefined) | i | -4.9 | i | i | -8.11* | -1.67 | 42.5%* | i | 27.5%*
O=C(Nc1ccc(N2CCOCC2)cc1)c1cc2c(s1)CCCCC2 | i | -6.8 | i | i | i | 1.48 | x | x | x
COC(=O)COc1cc(OCC(=O)OC)c2c(C)c(Cl)c(=O)oc2c1 | i | -4.9 | i | i | i | 0.69 | x | x | x
COC(=O)CCCC(=O)NC1CCCc2c1cnn2-c1ccc(F)cc1F (centres undefined) | i | -7.3 | i | i | i | 0.17 | x | x | x
Cc1cc(C(=O)NNC(=O)CCCOc2ccccc2)c(C)o1 | i | -18.1 | i | i | i | -0.76 | x | x | x
Cc1ccsc1C(=O)N1CCCC(CO)(Cc2ccccc2)C1 (centres undefined) | i | -5.8 | i | i | i | 1.72 | x | x | x
CCn1nnnc1SCC(=O)N1c2ccccc2Sc2ccccc21 | i | 0.8 | i | i | i | -0.52 | i | i | i
Cc1noc(C)c1COc1ccc(C(=O)N2CCN(c3ccccc3O)CC2)cc1 | i | x | x | x | x | x | x | x | x
Cc1csc(NC(=O)C2CCN(C(=O)c3ccccc3C)CC2)n1 | i | -20.0 | i | i | i | 1.88 | x | x | x
CCOc1ccc(Cc2n[nH]c(=S)n2Cc2ccccc2)cc1 | i | -11.4 | i | i | -15* | -0.37 | 32.0%* | i | 33.5%*
CCCCN1C[C@H](Cc2ccccc2)[C@@H](CC(=O)NCc2ccc(OC)cc2)C1=O | i | -6.1 | i | i | i | -1.84 | x | x | x
Cc1cccnc1Nc1nc(-c2ccccc2)cs1 | i | -1.4 | i | i | i | 0 | i | i | 26.0%*
COC(=O)c1onc(-c2ccccc2)c1C(=O)OC | i | -6.7 | i | i | i | 1.04 | x | x | x
CC(C(=O)NC1CCCC1)N(C(=O)c1ccc(-c2ccccc2)[nH]1)c1ccccc1F (centres undefined) | i | -18.6 | i | 6* | i | -1.21 | i | i | i
O=c1c2ccccc2c(-c2cccc(C(F)(F)F)c2)nn1-c1ccccc1 | i | -11.0 | i | i | -8.83* | 0.09 | 37.5%* | i | 43.0%*
O=C(Nc1ccc(Cc2ccncc2)cc1)c1ccc([N+](=O)[O-])o1 | i | -8.5 | i | i | i | -1.29 | x | x | x
COc1ccc(S(=O)(=O)NC(C)C(=O)NCc2ccccn2)cc1OC (centres undefined) | i | -6.9 | i | i | i | -0.08 | x | x | x
Cn1c(=O)[nH]c(=O)c2c1[nH]c(=S)n2CCCc1ccccc1 | i | -1.6 | i | i | i | -0.07 | i | i | 28.5%*
CC(=O)c1cccc(-n2c(CCC(=O)O)ccc2-c2ccc(C)cc2)c1 | i | 1.9 | i | i | -15.4* | 0.75 | i | i | i
Clc1nnc2c3ccccc3ccn12 | i | x | x | x | x | x | x | x | x
COc1ccccc1C(=O)NC(=O)COC(=O)CCOc1ccc(C)cc1 | i | -9.5 | i | i | i | 0 | x | x | x
Cc1cc(C)n(CC(O)CN2c3ccccc3Sc3ccccc32)n1 (centres undefined) | i | -11.2 | i | 6* | i | -3.86 | i | i | i
SMILES | KCNK3 inh | hERG rescue | KCNQ1 pot | KCNQ1 block | KCNK9 inh | Kir21 block | KCNK9 inh conf | Kir21 sel | HEK293 Tl ctr
Cc1c(C(=O)c2ccc(Cl)cc2Cl)cnc2cc3c(cc12)OCO3 | i | -10.9 | i | i | -16.2* | 1.58 | 62.5%* | i | 30.0%*
O=C(Nc1cccc(Cl)c1)N(CCN1CCOCC1)Cc1ccccc1F | i | -18.9 | i | i | i | 0.23 | x | x | x
Nc1nccnc1C(=O)OCC(=O)Nc1ccc2[nH]c(=O)[nH]c2c1 | i | -11.9 | i | i | i | -0.45 | x | x | x
Cc1cccc(-c2noc(CN(C(=O)CCc3ccccc3)C(C)C)n2)c1 | i | -6.4 | i | i | i | 3.03 | i | i | 25.5%*
COc1cc(OC)c(CN2CCC(Cc3ccccc3)CC2)cc1Br | i | 0.3 | i | i | i | -4.82* | i | i | i
Cc1cccnc1Nc1nc(-c2ccccn2)cs1 | i | -6.9 | i | i | i | 1.33 | x | x | x
NS(=O)(=O)c1ccc(NC(=O)COC(=O)C2CC2)cc1 | i | x | x | x | x | x | x | x | x
COc1ccc([N+](=O)[O-])cc1NC(=O)C(C)Sc1nc(-c2ccccc2)cs1 (centres undefined) | i | -13.0 | i | i | -8.13* | -1.55 | i | i | 31.0%*
Cc1cccc(CS(=O)(=O)Cc2ccc(C(=O)NC3CCCC3)o2)c1 | i | -6.2 | i | i | i | 0.48 | x | x | x
CC1CCN(c2nc3ccc(C(=O)NCCCN4CCCCC4C)cc3s2)CC1 (centres undefined) | i | -10.4 | i | i | i | -0.45 | x | x | x
Fc1ccc(N2CCN(Cc3cnc(N4CCOCC4)s3)CC2)cc1 | i | 3.9 | i | i | i | 1.91 | x | x | x
CN1CCN(C(=O)c2ccccc2NC(=O)c2cccc(Cl)c2)CC1 | i | -6.7 | i | i | i | -0.01 | x | x | x
O=[N+]([O-])c1ccc(/C=C/C2=NN(c3ccccc3)C(c3ccco3)C2)cc1 (centres undefined) | i | x | x | x | x | x | x | x | x
